Test results published in ChEMBL document CHEMBL1134957, “Synthesis and SAR of 4-carboxy-2-azetidinone mechanism-based tryptase inhibitors” (Bioorg Med Chem Lett, 2002).

Assays:
Homo sapiens [1] = organism: Homo sapiens; assay: Selectivity for human tryptase compared to human urokinase plasminogen activator.
Homo sapiens [2] = organism: Homo sapiens; assay: Selectivity for human tryptase compared to human trypsin.
Homo sapiens [3] = organism: Homo sapiens; assay: Selectivity for human tryptase compared to human tissue plasminogen activator tissue.
Homo sapiens [4] = organism: Homo sapiens; assay: Selectivity for human tryptase compared to human plasmin.
Homo sapiens [5] = organism: Homo sapiens; assay: Selectivity for human tryptase compared to human thrombin.
[6] = Aqueous Stability (half-life period) at pH 9 and 37 degrees; type: ADME; conditions: aqueous solution
Summary of the method: (§1)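 Compound half-life, reported in hours, was measured by incubation in aqueous buffer at 37 °C, run separately at pH 7 and pH 9.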

[7] = Aqueous Stability (half-life period) at pH 7 and 37 degrees; type: ADME; conditions: aqueous solution; summary of the method: as §1
Tryptase = Tryptase (Homo sapiens, UniProt Q9BZJ3+Q15661+Q9NRR2); assay: In vitro inhibition of human tryptase.
Homo sapiens [8] = organism: Homo sapiens; assay: Ratio of inhibitiroy activities against human tryptase and human plasminogen activator urokinase microPa
Cavia porcellus [9] = organism: Cavia porcellus; assay: Dose required for the inhibition of the cellular inflammatory response in ovalbumin-sensitized guinea pigs was evaluated by the reduction in cell count by 70-80%; type: functional
Summary of the method: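 Ovalbumin-sensitized guinea pigs were given saline or compound as an intratracheal spray at two dose levels (75 or 225 per kg), and the tracheal incision was closed. Ovalbumin was injected into the jugular vein about 6 min after dosing, and the animals recovered from anesthesia. Bronchoalveolar lavage cell counts and protein were measured 24 h later. Controls were sham-operated animals without ovalbumin challenge.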

Cavia porcellus [10] = organism: Cavia porcellus; assay: Effect (increase in lung resistance (Rlung)) on pulmonary mechanics of ovalbumin-sensitized guinea pigs following allergen induced bronchoconstriction; type: functional
Summary of the method: (§2)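 Guinea pigs were sensitized by ip ovalbumin with aluminum hydroxide on days 0 and 14, plus cyclophosphamide (30 mg/kg) on day 12, and used between days 35 and 65. Under Na-pentobarbital anesthesia they were mechanically ventilated, with intratracheal flow and pressure recorded in real time. Ten min before iv ovalbumin challenge, compound was given as an intratracheal aerosol spray. Rlung and Cdyn were recorded as % change (n=9).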

Cavia porcellus [11] = assay: Effect (increase in lung resistance (Rlung)) on pulmonary mechanics of ovalbumin-sensitized guinea pigs following allergen induced bronchoconstriction upon intratracheal dosage of 75 ug/kg 10 min prior to ovalbumin challenge; type: functional; summary of the method: as §2
Cavia porcellus [12] = assay: Effect (decrease in dynamic lung compliance) on pulmonary mechanics of ovalbumin-sensitized guinea pigs following allergen induced bronchoconstriction upon intratracheal dosage of 75 ug/kg 10 min prior to ovalbumin challenge; type: functional; summary of the method: as §2
Cavia porcellus [13] = organism: Cavia porcellus; assay: Effect (decrease in dynamic lung compliance) on pulmonary mechanics of ovalbumin-sensitized guinea pigs following allergen induced bronchoconstriction; type: functional; summary of the method: as §2

Compound	Selectivity ratio (Homo sapiens [1])	Selectivity ratio (Homo sapiens [2])	Selectivity ratio (Homo sapiens [3])	Selectivity ratio (Homo sapiens [4])	Selectivity ratio (Homo sapiens [5])	half-life [6] [min]	half-life [7] [min]	IC50 (Tryptase) [nM]	Selectivity ratio (Homo sapiens [8])	Dose (Cavia porcellus [9]) [µg/kg]	Rlung (Cavia porcellus [10]) [% delta]	Rlung (Cavia porcellus [11]) [% delta]	Cdyn (Cavia porcellus [12]) [% delta]	Cdyn (Cavia porcellus [13]) [% delta]
N=C(N)NCCC[C@H]1C(=O)N(C(=O)Nc2ccccc2)[C@@H]1C(=O)O (stereo in doubt; 8a) [listing 1 of 2 here]	3	1	117	52	1550	–	–	–	–	–	–	–	–	–
COC(=O)N1CCN(C(=O)N2C(=O)[C@H](CCCN=C(N)N)[C@H]2C(=O)O)CC1	–	2	> 1200	210	683	336	> 2880	9	70	–	–	–	–	–
CC(C)(C)OC(=O)N1CCN(C(=O)N2C(=O)[C@H](CCCN=C(N)N)[C@H]2C(=O)N2CCCCC2)CC1	246	1	4430	205	155	48	> 2880	3	–	–	–	–	–	–
CNC(=O)[C@@H]1[C@@H](CCCN=C(N)N)C(=O)N1C(=O)N1CCN(C(=O)OC(C)(C)C)CC1	75	3	6800	172	177	18	1910	0.7	–	–	–	–	–	–
N=C(N)NCCC[C@H]1C(=O)N(S(=O)(=O)c2ccc(-c3ccccc3)cc2)[C@@H]1C(=O)O	44	1	4370	47	7	< 6	636	1	–	–	–	–	–	–
CC(C)(C)OC(=O)N1CCN(C(=O)N2C(=O)[C@H](CCCN=C(N)N)[C@H]2C(N)=O)CC1 (single isomer, unassigned)	82	6	8300	227	105	18	2520	0.4	–	–	–	–	–	–
N=C(N)NCCC[C@H]1C(=O)N(C(=O)c2ccc(-c3ccccc3)cc2)[C@@H]1C(=O)O	3270	2	1610	8	65	< 6	666	1	–	–	–	–	–	–
N=C(N)NCCC[C@H]1C(=O)N(C(=O)NC2CCCCC2)[C@@H]1C(=O)O	–	–	–	–	–	546	> 2880	–	–	–	–	–	–	–
N=C(N)NCCC[C@H]1C(=O)N(C(=O)N2CCN(C(=O)OCCc3ccccc3)CC2)[C@@H]1C(=O)O	926	8	14200	302	3320	420	> 2880	0.7	–	–	–	–	–	–
CC(C)(C)CC(=O)N1CCN(C(=O)N2C(=O)[C@H](CCCN=C(N)N)[C@H]2C(=O)O)CC1	8	1.5	> 1000	314	> 1000	390	> 2880	11	–	–	–	–	–	–
N=C(N)NCCC[C@H]1C(=O)N(C(=O)Nc2ccccc2)[C@@H]1C(=O)O (stereo in doubt) [listing 1 of 2 here]	–	0.3	> 6	> 6	–	–	–	–	–	–	–	–	–	–
CC(C)(C)C(=O)N1CCN(C(=O)N2C(=O)[C@H](CCCN=C(N)N)[C@H]2C(=O)O)CC1	154	3	> 1500	232	> 1500	150	> 2880	7	–	–	–	–	–	–
N=C(N)NCCC[C@H]1C(=O)N(C(=O)Nc2ccccc2)[C@@H]1C(=O)O (stereo in doubt; 8a) [listing 2 of 2 here]	–	–	–	–	–	132	> 2880	6	–	–	–	–	–	–
N=C(N)NCCC[C@H]1C(=O)N(C(=O)N2CCN(C(=O)c3ccccc3)CC2)[C@@H]1C(=O)O	142	1	> 2000	332	286	234	> 2880	5.2	–	–	–	–	–	–
CCN(CC)C(=O)N1CCN(C(=O)N2C(=O)[C@H](CCCN=C(N)N)[C@H]2C(=O)O)CC1	520	3	> 6600	227	> 6600	384	> 2880	5	–	–	–	–	–	–
N=C(N)NCCC[C@H]1C(=O)N(C(=O)N2CCN(S(=O)(=O)c3ccccc3)CC2)[C@@H]1C(=O)O	43	14	> 2500	147	556	102	> 2880	13	–	–	–	–	–	–
N=C(N)NCCC[C@H]1C(=O)N(C(=O)NCc2ccccc2)[C@@H]1C(=O)O	16	2	465	45	465	408	> 2880	71	–	–	–	–	–	–
N=C(N)NCCC[C@H]1C(=O)N(C(=O)c2cccs2)[C@@H]1C(=O)O	5	3	109	12	190	< 6	522	1	–	–	–	–	–	–
N=C(N)NCCC[C@H]1C(=O)N(C(=O)Nc2ccccc2)[C@@H]1C(=O)O (relative stereo)	–	–	–	–	–	–	–	992	–	–	–	–	–	–
CC(C)(C)OC(=O)N1CCN(C(=O)N2C(=O)[C@H](CCCN=C(N)N)[C@H]2C(=O)O)CC1	218	8	> 8250	295	> 8250	372	> 2880	4	–	–	–	–	–	–
CC(C)(C)NC(=O)N1CCN(C(=O)N2C(=O)[C@H](CCCN=C(N)N)[C@H]2C(=O)O)CC1	135	18	> 8250	430	2620	480	> 2880	4	–	225	421	89	-43	-69
N=C(N)NCCC[C@H]1C(=O)N(C(=O)c2ccccc2)[C@@H]1C(=O)O	3	1	128	17	142	–	–	9	–	–	–	–	–	–
N=C(N)NCCC[C@H]1C(=O)N(C(=O)Nc2ccccc2)[C@@H]1C(=O)O (stereo in doubt) [listing 2 of 2 here]	–	–	–	–	–	–	–	5380	–	–	–	–	–	–
